Tests used:
Brain [1] = assay: Ratio of drug level in ddY mouse brain at 13.2 to 20.6 kBq, iv measured at 2 mins to drug level in ddY mouse brain at 13.2 to 20.6 kBq, iv measured at 60 mins; format: ADME, organism-based; conditions: in vivo
Method in brief: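 Tail-vein injection of the 125I tracer (13.2–20.6 kBq, saline with ethanol) into male 5-week-old ddY mice. The ratio is brain uptake (%ID/g) at 2 min divided by brain uptake at 60 min, from groups of 5 animals.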

Brain [2] = assay: Biodistribution in ddY mouse brain at 13.2 to 20.6 kBq, iv measured at 60 mins by gamma counting analysis; format: ADME, organism-based; conditions: in vivo, 1 h
Method in brief: (§1)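 Male ddY mice, 5 weeks old, received the 125I-labelled tracer (13.2–20.6 kBq) intravenously in the tail vein, in 100 µL saline containing ethanol. Animals were sacrificed at 2, 10, 30 and 60 min. Tissue radioactivity is expressed as %ID/g, mean (SD) of 5 animals.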

Liver [3] = assay: Biodistribution in ddY mouse liver at 13.2 to 20.6 kBq, iv measured at 60 mins by gamma counting analysis; format: ADME, organism-based; conditions: in vivo, 1 h; method in brief: as §1
Intestine [4] = assay: Biodistribution in ddY mouse intestine at 13.2 to 20.6 kBq, iv measured at 10 mins by gamma counting analysis; format: ADME, organism-based; conditions: in vivo; method in brief: as §1
Blood [5] = assay: Biodistribution in ddY mouse blood at 13.2 to 20.6 kBq, iv measured at 10 mins by gamma counting analysis; format: ADME, organism-based; conditions: in vivo; method in brief: as §1
[6] = 1-Octanol-PBS buffer partition coefficient, log P of the compound at 0.37 MBq after 2 mins by gamma counting analysis; format: physicochemical
Brain [7] = assay: Biodistribution in ddY mouse brain at 13.2 to 20.6 kBq, iv measured at 10 mins by gamma counting analysis; format: ADME, organism-based; conditions: in vivo; method in brief: as §1
Stomach [8] = assay: Biodistribution in ddY mouse stomach at 13.2 to 20.6 kBq, iv measured per organ at 10 mins by gamma counting analysis; format: ADME, organism-based; conditions: in vivo
Method in brief: (§2)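 Male ddY mice, 5 weeks old, were injected in the tail vein with the 125I tracer (13.2–20.6 kBq) in 100 µL saline containing ethanol. Sacrifice at 2, 10, 30 and 60 min. Stomach radioactivity is expressed as %ID per whole organ, mean (SD) of 5 animals.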

Liver [9] = assay: Biodistribution in ddY mouse liver at 13.2 to 20.6 kBq, iv measured at 10 mins by gamma counting analysis; format: ADME, organism-based; conditions: in vivo; method in brief: as §1
Spleen [10] = assay: Biodistribution in ddY mouse spleen at 13.2 to 20.6 kBq, iv measured at 30 mins by gamma counting analysis; format: ADME, organism-based; conditions: in vivo, 0.5 h; method in brief: as §1
Blood [11] = assay: Biodistribution in ddY mouse blood at 13.2 to 20.6 kBq, iv measured at 30 mins by gamma counting analysis; format: ADME, organism-based; conditions: in vivo, 0.5 h; method in brief: as §1
Spleen [12] = assay: Biodistribution in ddY mouse spleen at 13.2 to 20.6 kBq, iv measured at 2 mins by gamma counting analysis; format: ADME, organism-based; conditions: in vivo; method in brief: as §1
Liver [13] = assay: Biodistribution in ddY mouse liver at 13.2 to 20.6 kBq, iv measured at 2 mins by gamma counting analysis; format: ADME, organism-based; conditions: in vivo; method in brief: as §1
Spleen [14] = assay: Biodistribution in ddY mouse spleen at 13.2 to 20.6 kBq, iv measured at 10 mins by gamma counting analysis; format: ADME, organism-based; conditions: in vivo; method in brief: as §1
Intestine [15] = assay: Biodistribution in ddY mouse intestine at 13.2 to 20.6 kBq, iv measured at 60 mins by gamma counting analysis; format: ADME, organism-based; conditions: in vivo, 1 h; method in brief: as §1
Heart [16] = assay: Biodistribution in ddY mouse heart at 13.2 to 20.6 kBq, iv measured at 10 mins by gamma counting analysis; format: ADME, organism-based; conditions: in vivo; method in brief: as §1
Blood [17] = assay: Biodistribution in ddY mouse blood at 13.2 to 20.6 kBq, iv measured at 60 mins by gamma counting analysis; format: ADME, organism-based; conditions: in vivo, 1 h; method in brief: as §1
Heart [18] = assay: Biodistribution in ddY mouse heart at 13.2 to 20.6 kBq, iv measured at 2 mins by gamma counting analysis; format: ADME, organism-based; conditions: in vivo; method in brief: as §1
Spleen [19] = assay: Biodistribution in ddY mouse spleen at 13.2 to 20.6 kBq, iv measured at 60 mins by gamma counting analysis; format: ADME, organism-based; conditions: in vivo, 1 h; method in brief: as §1
Lung [20] = assay: Biodistribution in ddY mouse lung at 13.2 to 20.6 kBq, iv measured at 10 mins by gamma counting analysis; format: ADME, organism-based; conditions: in vivo; method in brief: as §1
Lung [21] = assay: Biodistribution in ddY mouse lung at 13.2 to 20.6 kBq, iv measured at 30 mins by gamma counting analysis; format: ADME, organism-based; conditions: in vivo, 0.5 h; method in brief: as §1
Pancreas [22] = assay: Biodistribution in ddY mouse pancreas at 13.2 to 20.6 kBq, iv measured at 60 mins by gamma counting analysis; format: ADME, organism-based; conditions: in vivo, 1 h; method in brief: as §1
Kidney [23] = assay: Biodistribution in ddY mouse kidney at 13.2 to 20.6 kBq, iv measured at 10 mins by gamma counting analysis; format: ADME, organism-based; conditions: in vivo; method in brief: as §1
Pancreas [24] = assay: Biodistribution in ddY mouse pancreas at 13.2 to 20.6 kBq, iv measured at 2 mins by gamma counting analysis; format: ADME, organism-based; conditions: in vivo; method in brief: as §1
Liver [25] = assay: Biodistribution in ddY mouse liver at 13.2 to 20.6 kBq, iv measured at 30 mins by gamma counting analysis; format: ADME, organism-based; conditions: in vivo, 0.5 h; method in brief: as §1
Brain [26] = assay: Biodistribution in ddY mouse brain at 13.2 to 20.6 kBq, iv measured at 30 mins by gamma counting analysis; format: ADME, organism-based; conditions: in vivo, 0.5 h; method in brief: as §1
Intestine [27] = assay: Biodistribution in ddY mouse intestine at 13.2 to 20.6 kBq, iv measured at 2 mins by gamma counting analysis; format: ADME, organism-based; conditions: in vivo; method in brief: as §1
Kidney [28] = assay: Biodistribution in ddY mouse kidney at 13.2 to 20.6 kBq, iv measured at 30 mins by gamma counting analysis; format: ADME, organism-based; conditions: in vivo, 0.5 h; method in brief: as §1
Kidney [29] = assay: Biodistribution in ddY mouse kidney at 13.2 to 20.6 kBq, iv measured at 2 mins by gamma counting analysis; format: ADME, organism-based; conditions: in vivo; method in brief: as §1
Heart [30] = assay: Biodistribution in ddY mouse heart at 13.2 to 20.6 kBq, iv measured at 30 mins by gamma counting analysis; format: ADME, organism-based; conditions: in vivo, 0.5 h; method in brief: as §1
Stomach [31] = assay: Biodistribution in ddY mouse stomach at 13.2 to 20.6 kBq, iv measured per organ at 2 mins by gamma counting analysis; format: ADME, organism-based; conditions: in vivo; method in brief: as §2
Blood [32] = assay: Biodistribution in ddY mouse blood at 13.2 to 20.6 kBq, iv measured at 2 mins by gamma counting analysis; format: ADME, organism-based; conditions: in vivo; method in brief: as §1
Kidney [33] = assay: Biodistribution in ddY mouse kidney at 13.2 to 20.6 kBq, iv measured at 60 mins by gamma counting analysis; format: ADME, organism-based; conditions: in vivo, 1 h; method in brief: as §1
Lung [34] = assay: Biodistribution in ddY mouse lung at 13.2 to 20.6 kBq, iv measured at 2 mins by gamma counting analysis; format: ADME, organism-based; conditions: in vivo; method in brief: as §1
Lung [35] = assay: Biodistribution in ddY mouse lung at 13.2 to 20.6 kBq, iv measured at 60 mins by gamma counting analysis; format: ADME, organism-based; conditions: in vivo, 1 h; method in brief: as §1
Brain [36] = assay: Biodistribution in ddY mouse brain at 13.2 to 20.6 kBq, iv measured at 2 mins by gamma counting analysis; format: ADME, organism-based; conditions: in vivo; method in brief: as §1
Pancreas [37] = assay: Biodistribution in ddY mouse pancreas at 13.2 to 20.6 kBq, iv measured at 30 mins by gamma counting analysis; format: ADME, organism-based; conditions: in vivo, 0.5 h; method in brief: as §1
Stomach [38] = assay: Biodistribution in ddY mouse stomach at 13.2 to 20.6 kBq, iv measured per organ at 60 mins by gamma counting analysis; format: ADME, organism-based; conditions: in vivo, 1 h; method in brief: as §2
Stomach [39] = assay: Biodistribution in ddY mouse stomach at 13.2 to 20.6 kBq, iv measured per organ at 30 mins by gamma counting analysis; format: ADME, organism-based; conditions: in vivo, 0.5 h; method in brief: as §2
Intestine [40] = assay: Biodistribution in ddY mouse intestine at 13.2 to 20.6 kBq, iv measured at 30 mins by gamma counting analysis; format: ADME, organism-based; conditions: in vivo, 0.5 h; method in brief: as §1
Heart [41] = assay: Biodistribution in ddY mouse heart at 13.2 to 20.6 kBq, iv measured at 60 mins by gamma counting analysis; format: ADME, organism-based; conditions: in vivo, 1 h; method in brief: as §1
Pancreas [42] = assay: Biodistribution in ddY mouse pancreas at 13.2 to 20.6 kBq, iv measured at 10 mins by gamma counting analysis; format: ADME, organism-based; conditions: in vivo; method in brief: as §1

Nc1ccc(/N=N/c2nc3ccc([125I])cc3s2)cc1
Ratio (Brain [1]): 0.3

CNc1ccc(/N=N/c2nc3ccc([125I])cc3s2)cc1
Ratio (Brain [1]): 0.33

CNc1ccc(/C=C/c2nc3ccc([125I])cc3[nH]2)cc1
Drug uptake (Brain [2]): 0.14 % ID/g
Drug uptake (Liver [3]): 11 % ID/g
Drug uptake (Intestine [4]): 11.5 % ID/g
Drug uptake (Blood [5]): 2.76 % ID/g
logP at 2 min [6]: 2
Drug uptake (Brain [7]): 1.42 % ID/g
Drug uptake (Stomach [8]): 4.88 %ID
Drug uptake (Liver [9]): 23.2 % ID/g
Drug uptake (Spleen [10]): 3.13 % ID/g
Drug uptake (Blood [11]): 2.19 % ID/g
Drug uptake (Spleen [12]): 5.19 % ID/g
Drug uptake (Liver [13]): 19.9 % ID/g
Drug uptake (Spleen [14]): 4.9 % ID/g
Drug uptake (Intestine [15]): 30 % ID/g
Drug uptake (Heart [16]): 2.8 % ID/g
Drug uptake (Blood [17]): 1.37 % ID/g
Ratio (Brain [1]): 29.4
Drug uptake (Heart [18]): 6.68 % ID/g
Drug uptake (Spleen [19]): 1.74 % ID/g
Drug uptake (Lung [20]): 3.55 % ID/g
Drug uptake (Lung [21]): 1.93 % ID/g
Drug uptake (Pancreas [22]): 0.51 % ID/g
Drug uptake (Kidney [23]): 5.85 % ID/g
Drug uptake (Pancreas [24]): 6.8 % ID/g
Drug uptake (Liver [25]): 16 % ID/g
Drug uptake (Brain [26]): 0.36 % ID/g
Drug uptake (Intestine [27]): 4.96 % ID/g
Drug uptake (Kidney [28]): 3.07 % ID/g
Drug uptake (Kidney [29]): 11.2 % ID/g
Drug uptake (Heart [30]): 1.28 % ID/g
Drug uptake (Stomach [31]): 2.31 %ID
Drug uptake (Blood [32]): 3.65 % ID/g
Drug uptake (Kidney [33]): 2.02 % ID/g
Drug uptake (Lung [34]): 7.13 % ID/g
Drug uptake (Lung [35]): 1.32 % ID/g
Drug uptake (Brain [36]): 4.11 % ID/g
Drug uptake (Pancreas [37]): 0.92 % ID/g
Drug uptake (Stomach [38]): 2.97 %ID
Drug uptake (Stomach [39]): 4.65 %ID
Drug uptake (Intestine [40]): 28.4 % ID/g
Drug uptake (Heart [41]): 0.74 % ID/g
Drug uptake (Pancreas [42]): 2.58 % ID/g

From ChEMBL document CHEMBL2384977, “Synthesis and biological evaluation of novel styryl benzimidazole derivatives as probes for imaging of neurofibrillary tangles in Alzheimer's disease” (Bioorg Med Chem, 2013)
